Data taken from ChEMBL document CHEMBL1275544, “Effect of therapeutic chemical agents in vitro and on experimental meningoencephalitis due to Naegleria fowleri” (Antimicrob Agents Chemother, 2008).
In brackets after ≈: the same amount, converted by molar mass. Activity calls are given as the source filed them. No cut-off for these calls is given here.

Legend:
Naegleria fowleri [1] = assay: Antiparasitic activity against Naegleria fowleri ATCC 30215 trophozoites assessed as inhibition of amoeba proliferation at 0.39 ug/ml on day 2; assay type: functional; settings: ATCC 30215, 48 h
Outline: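 Viable amoebae counted by hemacytometer with trypan blue on day 2, with light-microscope morphology. Triplicate wells, at least three repeats.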

Naegleria fowleri [2] = assay: Antiparasitic activity against Naegleria fowleri ATCC 30215 trophozoites after 6 days; assay type: functional; settings: ATCC 30215, 144 h, read-out: MIC100
Naegleria fowleri [3] = assay: Antiparasitic activity against Naegleria fowleri ATCC 30215 trophozoites after 2 days; assay type: functional; settings: ATCC 30215, 48 h, read-out: MIC100
Naegleria fowleri [4] = assay: Antiparasitic activity against Naegleria fowleri ATCC 30215 trophozoites after 4 days; assay type: functional; settings: ATCC 30215, 96 h, read-out: MIC100
Naegleria fowleri [5] = assay: Antiparasitic activity against Naegleria fowleri ATCC 30215 trophozoites at 25 ug/ml on day 6 by LDH release assay; assay type: functional
Outline: (§1)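 Supernatant sampled on days 2, 4, 6, mixed with CytoTox96 reagent for 30 min at room temperature, stopped, A490 read. Cytotoxicity % = (sample − spontaneous)/(maximum − spontaneous) ×100. Means ± SE of three experiments in triplicate.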

Naegleria fowleri [6] = assay: Antiparasitic activity against Naegleria fowleri ATCC 30215 trophozoites at >1.56 ug/ml on day 4 by LDH release assay; assay type: functional; outline: as §1
Mus musculus [7] = assay: Blood urea nitrogen level in BALB/c mouse serum at 5 mg/kg, ip; assay type: ADME, organism-based; set-up: dose 5 mg/kg, route intraperitoneal; settings: in vivo
Outline: (§2)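 Renal toxicity check: BALB/c mice given drug i.p. at 5, 10, 20 or 50 mg/kg (saline vehicle), or saline as negative control. Blood collected once daily for 3 days. Serum blood urea nitrogen measured on a clinical chemical analyzer.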

Mus musculus [8] = assay: Blood urea nitrogen level in BALB/c mouse serum at 10 mg/kg, ip; assay type: ADME, organism-based; set-up: dose 10 mg/kg, route intraperitoneal; settings: in vivo; outline: as §2
Mus musculus [9] = assay: Blood urea nitrogen level in BALB/c mouse serum at 20 mg/kg, ip; assay type: ADME, organism-based; set-up: dose 20 mg/kg, route intraperitoneal; settings: in vivo; outline: as §2
Naegleria fowleri [10] = assay: Antiparasitic activity against Naegleria fowleri ATCC 30215 trophozoites infected in BALB/c mouse assessed as mouse survival at 10 mg/kg, ip administered on days 3, 7 and 11 postinfection; assay type: functional, ATCC30215; settings: route intraperitoneal
Outline: (§3)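 Female BALB/c mice, 7 weeks old, were infected intranasally under secobarbital anaesthesia with 10^4 trophozoites grown 3 days in Nelson's medium at 37°C. Drug was dissolved in saline and given as 100 µl intraperitoneally, starting day 3; controls received saline; 20 mice per group. Deaths were recorded daily for 1 month and mean time to death computed per group. Cause of death was confirmed by brain-tissue culture.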

Naegleria fowleri [11] = assay: Antiparasitic activity against Naegleria fowleri ATCC 30215 trophozoites infected in BALB/c mouse assessed as mean time to death at 10 mg/kg, ip administered on days 3, 7 and 11 postinfection; assay type: functional, ATCC30215; settings: route intraperitoneal; outline: as §3
Naegleria fowleri [12] = assay: Antiparasitic activity against Naegleria fowleri ATCC 30215 trophozoites at 100 ug/ml on day 4 by LDH release assay; assay type: functional; outline: as §1
Mus musculus [13] = assay: Blood urea nitrogen level in BALB/c mouse serum at 50 mg/kg, ip; assay type: ADME, organism-based; set-up: dose 50 mg/kg, route intraperitoneal; settings: in vivo; outline: as §2
[14] = Hepatotoxicity in BALB/c mouse hepatocytes assessed as change in cell morphology at 20 mg/kg, ip by histopathological analysis; assay type: toxicity, organism-based, Hepatocyte; set-up: dose 20 mg/kg, route intraperitoneal
Outline: (§4)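 Toxicity histology: BALB/c mice dosed i.p. at 20 mg/kg in saline. Liver and kidney fixed in 10% neutral buffered formalin, paraffin-embedded, H&E-stained, and complete cross-sections examined by light microscopy (×100, ×400) for hepatocyte and renal cortical tubule size and shape.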

Mus musculus [15] = assay: Renal toxicity in BALB/c mouse assessed as degeneration of renal tubules at 20 mg/kg, ip by histopathological analysis; assay type: organism-based; set-up: dose 20 mg/kg, route intraperitoneal; settings: in vivo
Mus musculus [16] = assay: Renal toxicity in BALB/c mouse assessed as necrosis in kidney cortex at 20 mg/kg, ip by histopathological analysis; assay type: organism-based; set-up: dose 20 mg/kg, route intraperitoneal; settings: in vivo
Mus musculus [17] = assay: Renal toxicity in BALB/c mouse assessed as change in renal cortical tubule morphology at 20 mg/kg, ip by histopathological analysis; assay type: organism-based; set-up: dose 20 mg/kg, route intraperitoneal; settings: in vivo; outline: as §4
Naegleria fowleri [18] = assay: Antiparasitic activity against Naegleria fowleri ATCC 30215 trophozoites infected in BALB/c mouse assessed as mouse survival at 20 mg/kg, ip administered on days 3 and 7 postinfection; assay type: functional, ATCC30215; settings: route intraperitoneal; outline: as §3
Naegleria fowleri [19] = assay: Antiparasitic activity against Naegleria fowleri ATCC 30215 trophozoites infected in BALB/c mouse assessed as mouse survival at 20 mg/kg, ip administered on days 3, 7 and 11 postinfection; assay type: functional, ATCC30215; settings: route intraperitoneal; outline: as §3
Naegleria fowleri [20] = assay: Antiparasitic activity against Naegleria fowleri ATCC 30215 trophozoites infected in BALB/c mouse assessed as mean time to death at 20 mg/kg, ip administered on days 3, 7 and 11 postinfection; assay type: functional, ATCC30215; settings: route intraperitoneal; outline: as §3
Naegleria fowleri [21] = assay: Antiparasitic activity against Naegleria fowleri ATCC 30215 trophozoites infected in BALB/c mouse brain by histopathology analysis; assay type: functional, organism-based; settings: ATCC30215
Outline: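 Female BALB/c mice, 7 weeks old, infected intranasally under secobarbital with 10^4 trophozoites grown 3 days in Nelson's medium at 37°C. Drugs given i.p. in saline on days 3, 7, 11. Brains of dead mice or mice surviving 1 month fixed in 10% neutral buffered formalin, paraffin-embedded, H&E-stained and examined by light microscopy. 20 mice/group.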

Naegleria fowleri [22] = assay: Antiparasitic activity against Naegleria fowleri ATCC 30215 trophozoites at 50 ug/ml on day 6 by LDH release assay; assay type: functional; outline: as §1
Naegleria fowleri [23] = assay: Antiparasitic activity against Naegleria fowleri ATCC 30215 trophozoites at 1.56 ug/ml on day 2 by LDH release assay; assay type: functional; outline: as §1
Naegleria fowleri [24] = assay: Antiparasitic activity against Naegleria fowleri ATCC 30215 trophozoites at 3.125 ug/ml on day 2 by LDH release assay; assay type: functional; outline: as §1
Naegleria fowleri [25] = assay: Antiparasitic activity against Naegleria fowleri ATCC 30215 trophozoites at 6.25 ug/ml on day 2 by LDH release assay; assay type: functional; outline: as §1
Naegleria fowleri [26] = assay: Antiparasitic activity against Naegleria fowleri ATCC 30215 trophozoites at 12.5 ug/ml on day 2 by LDH release assay; assay type: functional; outline: as §1
Naegleria fowleri [27] = assay: Antiparasitic activity against Naegleria fowleri ATCC 30215 trophozoites at 25 ug/ml on day 2 by LDH release assay; assay type: functional; outline: as §1
Naegleria fowleri [28] = assay: Antiparasitic activity against Naegleria fowleri ATCC 30215 trophozoites at 50 ug/ml on day 2 by LDH release assay; assay type: functional; outline: as §1
Naegleria fowleri [29] = assay: Antiparasitic activity against Naegleria fowleri ATCC 30215 trophozoites at 100 ug/ml on day 2 by LDH release assay; assay type: functional; outline: as §1

`C[C@@H]1[C@H](O)[C@@H](C)/C=C/C=C/C=C/C=C/C=C/C=C/C=C/[C@H](O[C@@H]2O[C@H](C)[C@@H](O)[C@H](N)[C@@H]2O)C[C@@H]2O[C@](O)(C[C@@H](O)C[C@@H](O)[C@H](O)CC[C@@H](O)C[C@@H](O)CC(=O)O[C@H]1C)C[C@H](O)[C@H]2C(=O)O` [AMPHOTERICIN B] gave an inhibition at 0.39 µg/mL (Naegleria fowleri [1]) of 100%, an MIC (Naegleria fowleri [2]) of 0.78 µg/mL (≈ 0.844 µM) and an MIC (Naegleria fowleri [3]) of 0.78 µg/mL (≈ 0.844 µM). For the same compound, the MIC (Naegleria fowleri [4]) was 0.78 µg/mL (≈ 0.844 µM), the Activity (Naegleria fowleri [5]) was 99.5% and the Activity (Naegleria fowleri [6]) was >50%. It also gave an Activity (Mus musculus [7]) of 27.4 mg/dL, an Activity (Mus musculus [8]) of 38.6 mg/dL and an Activity (Mus musculus [9]) of 44.1 mg/dL. For the same compound, the Activity (Naegleria fowleri [10]) was 40% and the Time (Naegleria fowleri [11]) was 17.3 days.
`CN(C)CCCN1c2ccccc2Sc2ccc(Cl)cc21` [CHLORPROMAZINE] showed an MIC (Naegleria fowleri [2]) of 12.5 µg/mL (≈ 39.2 µM), an MIC (Naegleria fowleri [3]) of 12.5 µg/mL (≈ 39.2 µM) and an MIC (Naegleria fowleri [4]) of 12.5 µg/mL (≈ 39.2 µM). It also gave an Activity (Naegleria fowleri [5]) of 64.4%, an Activity (Naegleria fowleri [12]) of 69.1% and an Activity (Mus musculus [8]) of 36.3 mg/dL. The Activity (Mus musculus [9]) was 38.4 mg/dL, the Activity (Mus musculus [13]) was 57.5 mg/dL and the Activity [14] was “Non-toxic”. The Activity (Mus musculus [15]) was “Non-toxic”, the Activity (Mus musculus [16]) was “Non-toxic” and the Activity (Mus musculus [17]) was “Non-toxic”. It also gave an Activity (Naegleria fowleri [18]) of 35%, an Activity (Naegleria fowleri [19]) of 75% and a Time (Naegleria fowleri [20]) of 17.2 days. For the same compound, the Activity (Naegleria fowleri [21]) was “Active”.
In the case of `CCCCCCCCCCCCCCCCOP(=O)([O-])OCC[N+](C)(C)C` [MILTEFOSINE], the MIC (Naegleria fowleri [2]) is reported as 25 µg/mL (≈ 61.3 µM), the MIC (Naegleria fowleri [3]) is reported as 25 µg/mL (≈ 61.3 µM) and the MIC (Naegleria fowleri [4]) is reported as 25 µg/mL (≈ 61.3 µM). The Activity (Naegleria fowleri [22]) was 79.3%, the Activity (Naegleria fowleri [23]) was <30% and the Activity (Naegleria fowleri [24]) was <30%. For the same compound, the Activity (Naegleria fowleri [25]) was <30%, the Activity (Naegleria fowleri [26]) was <30% and the Activity (Naegleria fowleri [27]) was <30%. The Activity (Naegleria fowleri [28]) was <30%, the Activity (Naegleria fowleri [29]) was <30% and the Activity (Mus musculus [8]) was 29.6 mg/dL. The Activity (Mus musculus [9]) was 34.6 mg/dL, the Activity (Mus musculus [13]) was 82.4 mg/dL and the Activity (Naegleria fowleri [18]) was 20%. For the same compound, the Activity (Naegleria fowleri [19]) was 55%.
